OXTR ag – human OXTR agonists, primary screen, fluorescence, CHO-OTR cells, Fluo-8 calcium | Oxytocin receptor (Homo sapiens), P30559 | Fluo-8 calcium fluorescence; normalized: DMSO 0%, oxytocin 100% | activation, % at 3 µM | hit rate 0.32% among 320,000 | AID 2435, 2010;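 active = activation above the mean of all tested compounds plus 3 SD, cutoff set per screening run, cut at about 20% in these data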;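 note: peak over basal fluorescence ratio from a 100 s FLIPR kinetic read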
TAAR1 agonist – human TAAR1 agonists, primary screen, Fluo-8 calcium fluorescence, CHO RD-HGA16 cells; activation, % at 3 µM; hit rate 0.99% among 360,000; vehicle wells 0%, saturating PEA agonist 100%; AID 624467, 2012; Trace amine-associated receptor 1 (Homo sapiens), Q96RJ0;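 active = activation above the mean activation of all test compounds in the run plus 3 SD, cut at about 38% in these data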
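test system = CHO RD-HGA16 cells carrying human TAAR1 plus Gα16 | schedule = 17-24 h seeding, 75 min 37 °C dye, 30 min RT | compound dosing = 3 µM single concentration | control set = DMSO and PEA EC100 | replicates = n 1 | signal = Fluo-8 fluorescence, 5 s baseline then 140 s kinetic read | measure = percent activation vs PEA EC100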
OXTR potentiator – human OXTR potentiators, primary screen, fluorescence, CHO-OTR cells, Fluo-8 calcium; hit rate 0.061% among 320,000; activation, % at 3 µM; Oxytocin receptor (Homo sapiens), P30559; Fluo-8 calcium fluorescence, potentiator mode; 0% = oxytocin EC15, 100% = EC100;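 active = activation above that plate's cutoff, the mean activation of tested compounds plus 3 SD, cut at about 6.6% in these data, passing the limit was not always enough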;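 note: 100% uses oxytocin at 75 nM as the full agonist control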
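Assay system: CHO cell line stably expressing human OTR. Reagent: EC15 oxytocin agonist. Dosing: single dose, 3.0 µM nominal final compound concentration. Timing: compound 6 min at room temperature before oxytocin, 100 s read. Signal: kinetic Fluo-8 calcium fluorescence. Controls: oxytocin EC15 low and EC100 high.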
TAAR1 antagonist – human TAAR1 antagonists, primary screen, Fluo-8 calcium fluorescence, CHO RD-HGA16 cells; Trace amine-associated receptor 1 (Homo sapiens), Q96RJ0; antagonist; inhibition, % at 3 µM; hit rate 1.5% among 360,000;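 active = inhibition above a per-plate cutoff, the mean inhibition of test compounds on that plate plus 3 SD, cut at about 49% in these data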;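 note: 0% = DMSO plus EC80 beta-PEA response and 100% = DMSO alone without agonist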
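Test system – hTAAR1-expressing CHO RD-HGA16 cells, Gα16-coupled · Also added – β-PEA at EC80 concentration, post-compound challenge · Compound – 3 µM, single point · Incubation – dye loading 75 min at 37 °C, then 30 min room temperature · Measured by – Fluo-8 intracellular calcium dye fluorescence, real-time kinetic reads · Benchmarks – vehicle and agonist controls · Replicates – singlicate, one well per test compound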
V1aR counter – agonists of human V1a receptor, primary screen, counter-screen for OXTR agonist project, fluorescence, CHO-V1R cells; Fluo-8 calcium fluorescence, agonist mode; 0% DMSO, 100% 3 nM vasopressin; activation, % at 3 µM; hit rate 0.25% among 320,000; AID 2797, 2010;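 active = activation above the mean activation of all tested compounds plus 3 SD, per screening run, cut at about 20% in these data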;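 note: signal is peak over basal fluorescence ratio across a 100 second FLIPR read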
Target sequence (P37288 whole entry, looked up): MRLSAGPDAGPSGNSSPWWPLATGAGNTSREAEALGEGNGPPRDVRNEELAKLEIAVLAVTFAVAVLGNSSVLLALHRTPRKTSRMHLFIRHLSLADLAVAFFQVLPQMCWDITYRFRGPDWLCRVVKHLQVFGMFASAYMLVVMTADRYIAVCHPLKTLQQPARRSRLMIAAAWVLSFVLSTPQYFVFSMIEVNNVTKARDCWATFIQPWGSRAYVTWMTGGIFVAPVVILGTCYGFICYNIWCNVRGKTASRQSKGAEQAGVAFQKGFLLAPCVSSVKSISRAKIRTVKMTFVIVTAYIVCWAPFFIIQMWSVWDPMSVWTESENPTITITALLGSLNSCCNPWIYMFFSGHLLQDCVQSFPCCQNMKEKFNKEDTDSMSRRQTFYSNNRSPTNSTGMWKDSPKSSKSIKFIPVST
nonsel antag count – nonselective antagonists in TAAR1 counter-screen cells, counter-screen for hTAAR1 antagonist project, cell-based, fluorescence, calcium. shares compounds with TAAR1 antagonist. counterscreen cell line, antagonist mode. inhibition, % at 3 µM. hit rate 77% among 2,400; in the data active = inhibition above about 22%;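 note: CHO-Ga16 host cells stimulated with ATP at an EC80 level; 0% = agonist EC80 plus vehicle and 100% = vehicle without agonist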
TAAR1 ant conf – human TAAR1 antagonists, retest of hits, confirmation, cell-based, fluorescence. TAAR1-expressing cells, fluorescence antagonist read-out. inhibition, % at 3 µM. shares compounds with TAAR1 antagonist. hit rate 40% among 2,400; in the data active = inhibition above about 49%;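 note: CHO-Ga16 host cells challenged with agonist PEA near its EC80; 0% = agonist at EC80 plus vehicle and 100% = vehicle with no agonist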
Ga16 nonsel ag – calcium activation in Ga16-expressing cells, counter-screen for TAAR1 antagonist project, cell-based, fluorescence; shares compounds with TAAR1 antagonist; agonist counterscreen; activation, % at 3 µM; hit rate 18% among 2,400; in the data active = activation above about 12%;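 note: 0% = vehicle wells and 100% = saturating stimulus response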
TAAR1 ag counter – TAAR1 activation by candidate antagonists – cell-based, fluorescence, counter-screen for TAAR1 antagonist project; shares compounds with TAAR1 antagonist; hTAAR1 cell line, agonist mode; activation, % at 3 µM; hit rate 2% among 2,400; AID 651955, 2012; in the data active = activation above about 37%;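 note: CHO cells stably expressing TAAR1 with calcium dye readout; 0% = DMSO vehicle and 100% = full agonist response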
* = called active by the depositor; nt = no result shown. Hits are enriched below; roughly 2.3% of the tested compounds scored in any of these assays.

SMILES | OXTR ag | TAAR1 agonist | OXTR potentiator | TAAR1 antagonist | V1aR counter | nonsel antag count | TAAR1 ant conf | Ga16 nonsel ag | TAAR1 ag counter
CCCOc1ccc(NC(=O)c2c(-c3ccccc3)noc2C)cc1 | 0.3 | -3.4 | 1.9 | 2.2 | -0.4 | nt | nt | nt | nt
COc1ccc(CCNC(=O)c2ccc(-c3cccc([N+](=O)[O-])c3)o2)cc1OC | -0.7 | 25.1 | -14.2 | 59.5* | -0.3 | 27.8* | 45.9 | 14.5* | 13.7
CCOc1ccc(CCNC(=O)c2c(C)noc2C)cc1OCC | 0.7 | 0.8 | 2.4 | -2.8 | 0.9 | nt | nt | nt | nt
CN(c1ccccc1)S(=O)(=O)c1ccc(C(=O)NCc2ccc(F)cc2)cc1 | 7.2 | 15.8 | -11.7 | 63.9* | 8.0 | 41.7* | 58.3* | 12.2* | 10.4
COc1ccc(N2CCN(CC(=O)Nc3ccccc3C(=O)NC(C)c3ccccc3)CC2)cc1 (stereo not drawn) | nt | 16.2 | nt | 60.5* | nt | 14.6 | 38.8 | 7.3 | 16.3
C/C(=C\C(=O)OCCCCCCCCC(=O)O)C[C@@H]1OC[C@H](C[C@@H]2O[C@H]2[C@@H](C)[C@H](C)O)[C@@H](O)[C@H]1O | 0.4 | 0.7 | -11.3 | -20.1 | -0.2 | nt | nt | nt | nt
Cc1ccc(NC(=O)CN(Cc2ccco2)Cc2ccccc2O)cc1C | 3.2 | 2.6 | -7.8 | 51.7* | 3.6 | 23.6* | 44.8 | 4.8 | 7.1
COc1ccccc1-c1cc(NC(C)=O)c2ncc(-c3cccc(C(C)=O)c3)n2c1 | nt | 3.3 | nt | 85.9* | nt | 32.4* | 52.9* | 6.7 | 2.6
